{"source": "ChEMBL document CHEMBL1821696", "about": "“Substitution of the phosphonic acid and hydroxamic acid functionalities of the DXR inhibitor FR900098: an attempt to improve the activity against Mycobacterium tuberculosis” (Bioorg Med Chem Lett, 2011)", "key": {"[1]": {"target": "T1, 1-deoxy-D-xylulose 5-phosphate reductoisomerase (Mycobacterium tuberculosis) (UniProt P9WNS1)", "T1 sequence (whole entry)": "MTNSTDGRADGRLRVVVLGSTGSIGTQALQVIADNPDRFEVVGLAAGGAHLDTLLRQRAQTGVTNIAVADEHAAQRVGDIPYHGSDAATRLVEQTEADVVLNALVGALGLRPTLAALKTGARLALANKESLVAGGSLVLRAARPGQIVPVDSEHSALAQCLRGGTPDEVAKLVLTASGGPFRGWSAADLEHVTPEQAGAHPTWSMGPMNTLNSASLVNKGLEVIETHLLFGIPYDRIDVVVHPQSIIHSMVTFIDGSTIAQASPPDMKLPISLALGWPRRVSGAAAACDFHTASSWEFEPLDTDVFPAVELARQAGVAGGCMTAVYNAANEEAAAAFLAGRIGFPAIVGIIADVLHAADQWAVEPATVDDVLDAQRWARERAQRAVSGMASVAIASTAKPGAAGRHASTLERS", "experiment": "Inhibition of Mycobacterium tuberculosis DXR assessed as reduction of 1-deoxy-D-xylulose 5-phosphate into 2-C-methyl-D-erythritol-4-phosphate at 100 uM measured for every 5 secs upto 500 secs by spectrophotometry analysis", "procedure,_shortened": "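MtDXR reaction in 50 mM HEPES-NaOH pH 7.5, 100 mM NaCl, 1.5 mM MnCl2, 0.2 mM NADPH, 0.2 mM DXP and a single inhibitor concentration. Started by adding DXP and run at 22 °C. NADPH consumption read as A340 every 5 s for 500 s. Initial velocity from the linear slope gives % inhibition relative to the uninhibited reaction.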"}, "[2]": {"test_system": "Mycobacterium tuberculosis", "experiment": "Antimycobacterial activity against Mycobacterium tuberculosis by whole-cell assay", "format": "functional"}, "[3]": {"target": "T2, 1-deoxy-D-xylulose 5-phosphate reductoisomerase (Mycobacterium tuberculosis, UniProt P9WNS1)", "T2 sequence (P9WNS1 whole entry)": "T1 sequence (whole entry)", "experiment": "Inhibition of Mycobacterium tuberculosis DXR assessed as reduction of 1-deoxy-D-xylulose 5-phosphate into 2-C-methyl-D-erythritol-4-phosphate measured for every 5 secs upto 500 secs by spectrophotometry analysis", "procedure,_shortened": "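MtDXR in 50 mM HEPES-NaOH pH 7.5, 100 mM NaCl, 1.5 mM MnCl2, 0.2 mM NADPH and 0.2 mM DXP, started with DXP at 22 °C. A340 read every 5 s for 500 s. Six inhibitor concentrations spanning 0.01–1000. Initial-rate activities relative to the uninhibited reaction were fitted to a Hi/Lo four-parameter curve for IC50.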"}}, "note": "pIC50: −log10 of the molar value."}
{"smiles": "CC(=O)N(O)CCCc1nnn[nH]1", "values": [{"measurement": "inhibition", "setting": "[1]", "result": 0, "unit": "%"}]}
{"smiles": "O=c1oc2cc(-c3ccccc3)cnc2n1CCCP(=O)(O)O", "values": [{"measurement": "MIC", "setting": "[2]", "result": 256, "unit": "µg/mL"}, {"measurement": "inhibition", "setting": "[1]", "result": 11, "unit": "%"}]}
{"smiles": "O=c1cccc(CCP(=O)(O)O)n1O", "values": [{"measurement": "pIC50", "setting": "[3]", "result": 4.28}, {"measurement": "MIC", "setting": "[2]", "result": "> 512", "unit": "µg/mL"}, {"measurement": "inhibition", "setting": "[1]", "result": 61, "unit": "%"}]}
{"smiles": "O=C1N[C@H](CCP(=O)(O)O)CO1", "values": [{"measurement": "inhibition", "setting": "[1]", "result": 0, "unit": "%"}]}
{"smiles": "O=c1oc2cc(Br)cnc2n1CCCP(=O)(O)O", "values": [{"measurement": "inhibition", "setting": "[1]", "result": 7, "unit": "%"}]}
{"smiles": "O=c1oc2cccnc2n1CCCP(=O)(O)O", "values": [{"measurement": "inhibition", "setting": "[1]", "result": 11, "unit": "%"}]}
{"smiles": "CC(=O)N(O)CCCP(=O)(O)OCCc1ccccc1", "values": [{"measurement": "inhibition", "setting": "[1]", "result": 23, "unit": "%"}]}
{"smiles": "O=P(O)(O)CCc1ccc(O)c(O)c1", "values": [{"measurement": "pIC50", "setting": "[3]", "result": 4.39}, {"measurement": "MIC", "setting": "[2]", "result": "> 512", "unit": "µg/mL"}, {"measurement": "inhibition", "setting": "[1]", "result": 78, "unit": "%"}]}
{"smiles": "O=C1NC(=O)C(CCP(=O)(O)O)N1", "note": "(configuration not stated)", "values": [{"measurement": "inhibition", "setting": "[1]", "result": 8, "unit": "%"}]}
{"smiles": "CC(=O)N(O)CCCC(=O)NS(C)(=O)=O", "values": [{"measurement": "inhibition", "setting": "[1]", "result": 29, "unit": "%"}]}
{"smiles": "CC(=O)N(O)CCCS(=O)(=O)O", "values": [{"measurement": "pIC50", "setting": "[3]", "result": "< 4.00"}, {"measurement": "inhibition", "setting": "[1]", "result": 36, "unit": "%"}]}
{"smiles": "CC(=O)N(O)CCC1NC(=O)NC1=O", "note": "(configuration not stated)", "values": [{"measurement": "inhibition", "setting": "[1]", "result": 13, "unit": "%"}]}
{"smiles": "CC(=O)N(O)CCCC(=O)O", "values": [{"measurement": "inhibition", "setting": "[1]", "result": 0, "unit": "%"}]}
{"smiles": "CC(=O)N(O)CCc1c(C(=O)O)noc1C", "values": [{"measurement": "pIC50", "setting": "[3]", "result": 3.82}, {"measurement": "MIC", "setting": "[2]", "result": "> 512", "unit": "µg/mL"}, {"measurement": "inhibition", "setting": "[1]", "result": 41, "unit": "%"}]}
